Results taken from ChEMBL document CHEMBL4257447, “Discovery of human lactate dehydrogenase A (LDHA) inhibitors as anticancer agents to inhibit the proliferation of MG-63 osteosarcoma cells” (Medchemcomm, 2017).
Each block holds one molecule with its values, some of them ahead of it. Calls of active or inactive are those of the source. The rule behind the calls is not given here.

What was measured:
[1] = molecular target: T1, L-lactate dehydrogenase A chain (Homo sapiens, UniProt P00338); test: Inhibition of human LDHA using pyruvate as substrate by monitoring the disappearance of NADH relative to control
MG-63 [2] = test: Growth inhibition of human MG63 cells at 10 uM after 72 hrs by MTT assay relative to control; format: functional; settings: for inhibition of growth at 10 µM: MG-63, 72 h, read-out: GI
In short: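 MG-63 cells (2500/well) were plated overnight. 10 μL of 100 μM working solution in PBS, diluted from 40 mM stock, was added for 72 h. MTT was added for 4 h, the solvent replaced with DMSO, and OD570 read as percent growth inhibition.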

[3] = molecular target: L-lactate dehydrogenase A chain (Bos taurus, UniProt P19858); test: Inhibition of bovine heart LDHA
MG-63 [4] = test: Induction of apoptosis in human MG63 cells assessed as viable cells at 10 uM after 24 hrs by annexin V-FITC/propidium iodide staining-based flow cytometric analysis (reference value: 95.2%); format: functional; settings: MG-63, 24 h, read-out: Activity
[5] = molecular target: T1, L-lactate dehydrogenase A chain; test: Inhibition of LDHA in human MG63 cells assessed as decrease in extracellular acidification rate at 2 to 10 uM after 6 hrs by XF24 extracellular flux analyzer based assay; format: cell-based
In short: (§1)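 MG-63 cells (30 000/well) were pretreated for 6 h with a range of concentrations. OCR and ECAR were then measured on the XF24 extracellular flux analyzer.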

MG-63 [6] = test: Induction of apoptosis in human MG63 cells assessed as early apoptotic cells at 10 uM after 24 hrs by annexin V-FITC/propidium iodide staining-based flow cytometric analysis (reference value: 0.8%); format: functional
MG-63 [7] = test: Induction of apoptosis in human MG63 cells assessed as viable cells at 2 uM after 24 hrs by annexin V-FITC/propidium iodide staining-based flow cytometric analysis (reference value: 95.2%); format: functional; settings: MG-63, 24 h, read-out: Activity
[8] = molecular target: T1, L-lactate dehydrogenase A chain; test: Inhibition of LDHA in human MG63 cells assessed as increase in oxygen consumption rate at 2 to 10 uM after 6 hrs by XF24 extracellular flux analyzer based assay; format: cell-based
In short: as §1

MG-63 [9] = test: Growth inhibition of human MG63 cells after 72 hrs by MTT assay; format: functional, cell-based; settings: MG-63, 72 h
In short: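 MG-63 cells (2500/well), grown in DMEM with 10% FBS at 37 °C and 5% CO2, plated overnight. They were then exposed for 72 h to eight concentrations (400 to 3.1 μM as listed), diluted in PBS from 40 mM stocks. MTT was added for 4 h and the formazan dissolved in DMSO, with OD read at 570 nm. EC50 is the mean of three independent experiments; cisplatin was the positive control.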

MG-63 [10] = test: Induction of apoptosis in human MG63 cells assessed as viable cells at 5 uM after 24 hrs by annexin V-FITC/propidium iodide staining-based flow cytometric analysis (reference value: 95.2%); format: functional; settings: MG-63, 24 h, read-out: Activity
MG-63 [11] = test: Induction of apoptosis in human MG63 cells assessed as necrotic cells at 10 uM after 24 hrs by annexin V-FITC/propidium iodide staining-based flow cytometric analysis (reference value: 0.8%); format: functional
MG-63 [12] = test: Induction of apoptosis in human MG63 cells assessed as necrotic cells at 2 uM after 24 hrs by annexin V-FITC/propidium iodide staining-based flow cytometric analysis (reference value: 0.8%); format: functional
MG-63 [13] = test: Induction of apoptosis in human MG63 cells assessed as late apoptotic cells at 10 uM after 24 hrs by annexin V-FITC/propidium iodide staining-based flow cytometric analysis (reference value: 3.2%); format: functional
MG-63 [14] = test: Induction of apoptosis in human MG63 cells assessed as late apoptotic cells at 2 uM after 24 hrs by annexin V-FITC/propidium iodide staining-based flow cytometric analysis (reference value: 3.2%); format: functional
[15] = molecular target: T1, L-lactate dehydrogenase A chain; test: Binding affinity to LDHA (unknown origin) by ITC analysis
In short: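 LDHA diluted to 10 μM in 50 mM Hepes pH 7.2, 100 mM NaCl, 2 mM DTT, 1% DMSO (250 μL in cell); ligand at 100 μM in the same buffer titrated in 2.5 μL injections at 25 °C. One-site model fit gives the binding parameters.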

MG-63 [16] = test: Induction of apoptosis in human MG63 cells assessed as late apoptotic cells at 5 uM after 24 hrs by annexin V-FITC/propidium iodide staining-based flow cytometric analysis (reference value: 3.2%); format: functional
[17] = molecular target: T1, L-lactate dehydrogenase A chain; test: Inhibition of human LDHA at 2 uM using pyruvate as substrate by monitoring the disappearance of NADH relative to control
MG-63 [18] = test: Induction of apoptosis in human MG63 cells assessed as early apoptotic cells at 5 uM after 24 hrs by annexin V-FITC/propidium iodide staining-based flow cytometric analysis (reference value: 0.8%); format: functional
MG-63 [19] = test: Induction of apoptosis in human MG63 cells after 24 hrs by annexin V-FITC/propidium iodide staining-based flow cytometric analysis; format: functional, cell-based
MG-63 [20] = test: Induction of apoptosis in human MG63 cells assessed as necrotic cells at 5 uM after 24 hrs by annexin V-FITC/propidium iodide staining-based flow cytometric analysis (reference value: 0.8%); format: functional
[21] = molecular target: T1, L-lactate dehydrogenase A chain; test: Inhibition of LDHA in human MG63 cells assessed as decrease in lactate levels after 4 hrs; format: cell-based
In short: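 MG-63 cells (3×10^5/well, 6-well) were plated overnight and treated for 4 h at 2, 5, 8, 10 and 12 μM, with 10 μM for the reference. Medium was centrifuged for 5 min and 1 mL assayed for lactate on a Nova Bioprofile Flex analyzer. IC50 was derived from the dose-response.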

MG-63 [22] = test: Induction of apoptosis in human MG63 cells assessed as early apoptotic cells at 2 uM after 24 hrs by annexin V-FITC/propidium iodide staining-based flow cytometric analysis (reference value: 0.8%); format: functional

IC50 [1]: 2370 nM
SMILES: O=C1CC(c2c(Cl)cccc2Cl)CC(O)=C1Sc1ccccc1Cl (stereo not given)
growth inhibition (GI) (MG-63 [2]): inactive

SMILES: COC(=O)C[C@H](c1cccc(O)c1)c1oc(CSc2ccccc2OC)cc(=O)c1O
inhibition of growth at 10 µM (MG-63 [2]): 68.9%

SMILES: NC(=O)C(=O)O [OXAMATE]
Ki [3]: 136000 nM

inhibition [5]: Active
inhibition [8]: Dose-dependent effect
Kd [15]: 950 nM
inhibition [17]: 94%
IC50 [1]: 330 nM
IC50 [21]: 7190 nM
inhibition [21]: Dose-dependent effect
SMILES: COCc1cc(=O)c(O)c([C@@H](CC(N)=O)c2cc3ccccc3n(CC(C)C)c2=O)o1
viability at 10 µM (MG-63 [4]): 82.9%
Activity (MG-63 [6]): 3%
viability at 2 µM (MG-63 [7]): 94%
EC50 (MG-63 [9]): 3350 nM
viability at 5 µM (MG-63 [10]): 89.3%
Activity (MG-63 [11]): 1.2%
Activity (MG-63 [12]): 0.6%
Activity (MG-63 [13]): 12.9%
Activity (MG-63 [14]): 4.4%
Activity (MG-63 [16]): 5.8%
Activity (MG-63 [18]): 4.2%
Activity (MG-63 [19]): Dose-dependent effect
Activity (MG-63 [20]): 0.7%
inhibition of growth at 10 µM (MG-63 [2]): 88.7%
Activity (MG-63 [22]): 1%

SMILES: Cc1cc(=O)c(O)c([C@H](CC(=O)N2CCc3c([nH]c4ccccc34)C2)c2ccnc3ccccc23)o1
inhibition of growth at 10 µM (MG-63 [2]): 48.7%

SMILES: COc1c(C)c2c(c(O)c1C/C=C(\C)CCC(=O)NCc1ccc(Cl)cc1)C(=O)OC2
growth inhibition (GI) (MG-63 [2]): inactive

inhibition [17]: 71%
SMILES: CCOC(=O)C[C@H](c1cc(OC)c2c(c1)OCCO2)c1oc(CO)cc(=O)c1O
inhibition of growth at 10 µM (MG-63 [2]): 67.8%
